Reference: ChEMBL document CHEMBL1128434, “Gonadotropin-releasing hormone antagonists: novel members of the azaline B family” (1995)
Values belong to the compound of their own block, whether it stands above or below them. The source made the active and inactive calls. The calls are words filed in the database; no cut-off is given here.

Tests used:
[1] = species: Rattus norvegicus; experiment: Effect in the anti ovulatory assay (AOA) in rats expressed as no. of rats ovulating/No of rats treated at 2.5 mg; 2/7; format: functional
[2] = species: Rattus norvegicus; experiment: Effect in the anti ovulatory assay (AOA) in rats expressed as no. of rats ovulating/No of rats treated at 50 mg; 4/8; format: functional
[3] = species: Rattus norvegicus; experiment: Effect in the anti ovulatory assay (AOA) in rats expressed as no. of rats ovulating/No of rats treated at 10 mg; 2/2; format: functional
[4] = species: Rattus norvegicus; experiment: Effect in the anti ovulatory assay (AOA) in rats expressed as no. of rats ovulating/No of rats treated at 100 mg; 0/4; format: functional
[5] = species: Rattus norvegicus; experiment: Effect in the anti ovulatory assay (AOA) in rats expressed as no. of rats ovulating/No of rats treated at 2.5 mg; 0/2; format: functional
[6] = biological target: T1, Gonadotropin-releasing hormone receptor (Rattus norvegicus) (UniProt P30969); experiment: In vitro potency to inhibit GnRH-mediated LH secretion by cultured pituitary cells relative to [Ac-delta-Pro1,DFpa2,DTrp36]GnRH.; format: functional, cell-based; conditions: Pituitary gland cell
T1 sequence (whole entry): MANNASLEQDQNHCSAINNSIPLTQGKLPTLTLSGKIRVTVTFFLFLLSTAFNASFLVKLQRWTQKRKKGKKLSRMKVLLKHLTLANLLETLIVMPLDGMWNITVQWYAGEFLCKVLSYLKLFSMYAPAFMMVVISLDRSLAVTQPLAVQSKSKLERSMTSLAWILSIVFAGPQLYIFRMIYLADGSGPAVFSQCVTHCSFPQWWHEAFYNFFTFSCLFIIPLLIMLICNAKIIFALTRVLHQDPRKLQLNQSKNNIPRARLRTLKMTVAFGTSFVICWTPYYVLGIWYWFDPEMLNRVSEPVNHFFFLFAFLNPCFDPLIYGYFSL
Summary of the method: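 Dispersed rat pituitary cells in culture; antagonist inhibition of GnRH-stimulated LH secretion. Potency expressed relative to standard antagonist [Ac-Δ3Pro1,D4FPhe2,DTrp3,6]GnRH taken as 1.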

[7] = species: Rattus norvegicus; experiment: Effect in the anti ovulatory assay (AOA) in rats expressed as no. of rats ovulating/No of rats treated at 0.5 mg; 8/8; format: functional
[8] = species: Rattus norvegicus; experiment: Effect in the anti ovulatory assay (AOA) in rats expressed as no. of rats ovulating/No of rats treated at 1.0 mg; 4/15; format: functional
[9] = biological target: T1, Gonadotropin-releasing hormone receptor (Rattus norvegicus); experiment: Duration of action, measured using castrated male rat assay to inhibit luteinizing hormone release.; fully active at 24 hr but not at 48 hr; format: functional
[10] = species: Rattus norvegicus; experiment: Duration of action measured using castrated male rat assay to inhibit luteinizing hormone release.; In active at 24 hr; format: functional, organism-based
[11] = species: Rattus norvegicus; experiment: Effect in the anti ovulatory assay (AOA) in rats expressed as no. of rats ovulating/No of rats treated at 2.5 mg; 3/3; format: functional
[12] = species: Rattus norvegicus; experiment: Effect in the anti ovulatory assay (AOA) in rats expressed as no. of rats ovulating/No of rats treated at 0.5 mg; 3/4; format: functional
[13] = species: Rattus norvegicus; experiment: Effect in the anti ovulatory assay (AOA) in rats expressed as no. of rats ovulating/No of rats treated at 1.0 mg; 5/8; format: functional
[14] = species: Rattus norvegicus; experiment: Effect in the anti ovulatory assay (AOA) in rats expressed as no. of rats ovulating/No of rats treated at 1.0 mg; 4/6; format: functional
[15] = species: Rattus norvegicus; experiment: Effect in the anti ovulatory assay (AOA) in rats expressed as no. of rats ovulating/No of rats treated at 2.5 mg; 2/8; format: functional
[16] = biological target: T1, Gonadotropin-releasing hormone receptor (Rattus norvegicus); experiment: Effect in the anti ovulatory assay (AOA) in rats expressed as no. of rats ovulating/No of rats treated at 2.5 mg; 0/8; format: functional
[17] = species: Rattus norvegicus; experiment: Effect in the anti ovulatory assay (AOA) in rats expressed as no. of rats ovulating/No of rats treated at 1.0 mg; 6/6; format: functional
[18] = species: Rattus norvegicus; experiment: Effect in the anti ovulatory assay (AOA) in rats expressed as no. of rats ovulating/No of rats treated at 1.0 mg; 11/15; format: functional
[19] = species: Rattus norvegicus; experiment: Effect in the anti ovulatory assay (AOA) in rats expressed as no. of rats ovulating/No of rats treated at 0.5 mg; 4/4; format: functional

Structure (SMILES): CC(=O)N[C@H](Cc1ccc2ccccc2c1)C(=O)N[C@H](Cc1ccc(Cl)cc1)C(=O)N[C@H](Cc1cccnc1)C(=O)N[C@@H](CO)C(=O)N(C)[C@@H](Cc1ccc(O)cc1)C(=O)N[C@H](Cc1ccc(Nc2n[nH]c(N)n2)cc1)C(=O)N[C@@H](CC(C)C)C(=O)N[C@@H](CCCCNC(C)C)C(=O)N1CCC[C@H]1C(=O)N[C@H](C)N
No. of rats ovulated [1]: 2

Structure (SMILES): CC(=O)N[C@H](Cc1ccc2ccccc2c1)C(=O)N[C@H](Cc1ccc(Cl)cc1)C(=O)N[C@H](Cc1cccnc1)C(=O)N[C@@H](CO)C(=O)N(C)[C@@H](Cc1ccc(Nc2n[nH]c(N)n2)cc1)C(=O)N[C@H](Cc1ccc(Nc2n[nH]c(N)n2)cc1)C(=O)N[C@@H](CC(C)C)C(=O)N[C@@H](Cc1ccc(NC(C)C)cc1)C(=O)N1CCC[C@H]1C(=O)N[C@H](C)N
No. of rats ovulated [2]: 4 | No. of rats ovulated [3]: 2 | No. of rats ovulated [4]: 0

Structure (SMILES): CC(=O)NCCCC[C@H](NC(=O)[C@H](CO)NC(=O)[C@@H](Cc1cccnc1)NC(=O)[C@@H](Cc1ccc(Cl)cc1)NC(=O)[C@@H](Cc1ccc2ccccc2c1)NC(C)=O)C(=O)N[C@H](CCCCNC(C)=O)C(=O)N[C@@H](CC(C)C)C(=O)N[C@@H](CCCCNC(C)C)C(=O)N1CCC[C@H]1C(=O)N[C@H](C)N
Duration of action [10]: inactive | No. of rats ovulated [11]: 3 | Relative potency [6]: 0.36

Structure (SMILES): CC(=O)N[C@@H](CC(N)=O)C(=O)Nc1ccc(C[C@H](NC(=O)[C@H](CO)NC(=O)[C@@H](Cc2cccnc2)NC(=O)[C@@H](Cc2ccc(Cl)cc2)NC(=O)[C@@H](Cc2ccc3ccccc3c2)NC(C)=O)C(=O)N[C@H](Cc2ccc(NC(=O)[C@@H](CC(N)=O)NC(C)=O)cc2)C(=O)N[C@@H](CC(C)C)C(=O)N[C@@H](CCCCNC(C)C)C(=O)N2CCC[C@H]2C(=O)N[C@H](C)N)cc1
No. of rats ovulated [14]: 4 | No. of rats ovulated [15]: 2

The next lines start with results.

Relative potency [6]: 0.47 | Duration of action [9]: 24 h
Structure (SMILES): CC(=O)N[C@@H](Cc1c[nH]cn1)C(=O)Nc1ccc(C[C@H](NC(=O)[C@H](CO)NC(=O)[C@@H](Cc2cccnc2)NC(=O)[C@@H](Cc2ccc(Cl)cc2)NC(=O)[C@@H](Cc2ccc3ccccc3c2)NC(C)=O)C(=O)N[C@H](Cc2ccc(NC(=O)[C@@H](Cc3c[nH]cn3)NC(C)=O)cc2)C(=O)N[C@@H](CC(C)C)C(=O)N[C@@H](CCCCNC(C)C)C(=O)N2CCC[C@H]2C(=O)N[C@H](C)N)cc1
No. of rats ovulated [5]: 0 | No. of rats ovulated [7]: 8 | No. of rats ovulated [8]: 4

Relative potency [6]: 0.85 | Duration of action [9]: 24 h
Structure (SMILES): CC(=O)NCC(=O)Nc1ccc(C[C@H](NC(=O)[C@H](CO)NC(=O)[C@@H](Cc2cccnc2)NC(=O)[C@@H](Cc2ccc(Cl)cc2)NC(=O)[C@@H](Cc2ccc3ccccc3c2)NC(C)=O)C(=O)N[C@H](Cc2ccc(NC(=O)CNC(C)=O)cc2)C(=O)N[C@@H](CC(C)C)C(=O)N[C@@H](CCCCNC(C)C)C(=O)N2CCC[C@H]2C(=O)N[C@H](C)N)cc1
No. of rats ovulated [12]: 3 | No. of rats ovulated [13]: 5

No. of rats ovulated [16]: 0
Structure (SMILES): CCCC(=O)Nc1ccc(C[C@H](NC(=O)[C@H](CO)NC(=O)[C@@H](Cc2cccnc2)NC(=O)[C@@H](Cc2ccc(Cl)cc2)NC(=O)[C@@H](Cc2ccc3ccccc3c2)NC(C)=O)C(=O)N[C@H](Cc2ccc(NC(=O)CCC)cc2)C(=O)N[C@@H](CC(C)C)C(=O)N[C@@H](CCCCNC(C)C)C(=O)N2CCC[C@H]2C(=O)N[C@H](C)N)cc1
No. of rats ovulated [17]: 6

Relative potency [6]: 0.65
Structure (SMILES): CC(=O)N[C@H](Cc1ccc2ccccc2c1)C(=O)N[C@H](Cc1ccc(Cl)cc1)C(=O)N[C@H](Cc1cccnc1)C(=O)N[C@@H](CO)C(=O)N[C@@H](Cc1ccc(NC(=O)c2n[nH]c(N)n2)cc1)C(=O)N[C@H](Cc1ccc(NC(=O)c2n[nH]c(N)n2)cc1)C(=O)N[C@@H](CC(C)C)C(=O)N[C@@H](CCCCNC(C)C)C(=O)N1CCC[C@H]1C(=O)N[C@H](C)N
No. of rats ovulated [18]: 11 | No. of rats ovulated [19]: 4
